Our source for the Ki, inhibition and IC50 values is ChEMBL document CHEMBL4680130, “Substituted 4-phenylthiazoles: Development of potent and selective A, A and dual A/A adenosine receptor antagonists” (Eur J Med Chem, 2020).

In assay [1] the target is T1, Adenosine receptor A1 (Homo sapiens, UniProt P30542).
T1 sequence (P30542 whole entry): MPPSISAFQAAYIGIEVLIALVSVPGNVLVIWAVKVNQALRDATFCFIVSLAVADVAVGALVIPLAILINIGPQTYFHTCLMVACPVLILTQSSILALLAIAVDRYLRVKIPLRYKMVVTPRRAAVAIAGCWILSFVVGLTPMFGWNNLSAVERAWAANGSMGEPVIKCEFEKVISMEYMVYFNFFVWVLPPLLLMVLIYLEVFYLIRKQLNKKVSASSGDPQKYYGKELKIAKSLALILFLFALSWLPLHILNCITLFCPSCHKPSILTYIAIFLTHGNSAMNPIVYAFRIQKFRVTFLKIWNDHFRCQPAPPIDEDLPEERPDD
The assay is described as follows: Displacement of [3H]CCPA from human adenosine receptor A1 expressed in CHO cell membranes incubated for 90 mins by radioligand competition assay. Also noted: species or system Cell membrane.

In assay [2] the target is T2, Adenosine receptor A1 (Rattus norvegicus, UniProt P25099).
T2 sequence (P25099 whole entry): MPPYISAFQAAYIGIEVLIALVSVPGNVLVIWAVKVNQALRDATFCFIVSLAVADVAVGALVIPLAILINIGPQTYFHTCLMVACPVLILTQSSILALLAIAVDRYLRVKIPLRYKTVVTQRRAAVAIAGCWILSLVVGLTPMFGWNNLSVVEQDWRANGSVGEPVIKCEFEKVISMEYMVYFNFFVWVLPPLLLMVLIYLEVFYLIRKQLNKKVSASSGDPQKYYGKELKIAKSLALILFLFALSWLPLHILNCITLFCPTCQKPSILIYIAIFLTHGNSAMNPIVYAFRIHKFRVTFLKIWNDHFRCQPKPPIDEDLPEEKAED
Nature of the assay: Displacement of [3H]CCPA from adenosine receptor A1 in rat brain cortex membranes incubated for 90 mins by radioligand competition assay. The format is cell membranes, Cell membrane.

Assay [3] has as its target T3, Adenosine receptor A2a (Homo sapiens, UniProt P29274). The assay is described as follows: Displacement of [3H]MSX2 from human adenosine receptor A2A expressed in HEK293 cell membranes incubated for 30 mins by radioligand competition assay. Also noted: species or system Cell membrane.
In assay [4] the target is Adenosine receptor A2a (Rattus norvegicus, UniProt P30543). The assay is described as follows: Displacement of [3H]MSX2 from adenosine receptor A2A in rat brain striatum membranes incubated for 30 mins by radioligand competition assay. It counts as cell membranes, Cell membrane.
Chain of Adenosine receptor A2a (Rattus norvegicus, UniProt P30543) (P30543 whole entry): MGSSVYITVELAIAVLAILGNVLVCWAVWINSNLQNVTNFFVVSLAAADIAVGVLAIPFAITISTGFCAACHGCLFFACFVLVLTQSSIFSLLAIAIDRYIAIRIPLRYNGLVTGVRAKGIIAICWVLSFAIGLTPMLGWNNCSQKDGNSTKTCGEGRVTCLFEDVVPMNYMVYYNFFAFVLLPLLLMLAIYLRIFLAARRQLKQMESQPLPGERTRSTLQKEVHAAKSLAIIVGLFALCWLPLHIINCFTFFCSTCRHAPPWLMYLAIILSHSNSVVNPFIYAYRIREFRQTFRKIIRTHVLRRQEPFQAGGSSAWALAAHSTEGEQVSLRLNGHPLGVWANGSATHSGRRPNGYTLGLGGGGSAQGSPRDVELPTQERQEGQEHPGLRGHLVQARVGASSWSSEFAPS
Assay [5] concerns the target T4, Adenosine receptor A2b (Homo sapiens, UniProt P29275).
T4 sequence (P29275 whole entry): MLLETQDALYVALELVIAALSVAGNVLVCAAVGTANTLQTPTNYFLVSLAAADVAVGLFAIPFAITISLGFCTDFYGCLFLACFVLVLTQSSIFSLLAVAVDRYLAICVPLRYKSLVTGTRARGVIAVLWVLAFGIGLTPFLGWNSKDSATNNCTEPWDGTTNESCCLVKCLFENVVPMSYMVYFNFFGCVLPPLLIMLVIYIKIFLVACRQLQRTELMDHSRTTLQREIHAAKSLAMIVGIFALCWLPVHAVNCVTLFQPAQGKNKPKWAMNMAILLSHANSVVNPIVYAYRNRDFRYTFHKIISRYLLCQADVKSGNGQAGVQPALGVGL
The assay is described as follows: Displacement of [3H]PSB-603 from human adenosine receptor A2B expressed in CHO cell membranes incubated for 75 mins by radioligand competition assay. Also noted: species or system Cell membrane.

The target in assay [6] is T5, Adenosine receptor A3 (Homo sapiens, UniProt P0DMS8).
T5 sequence (P0DMS8 whole entry): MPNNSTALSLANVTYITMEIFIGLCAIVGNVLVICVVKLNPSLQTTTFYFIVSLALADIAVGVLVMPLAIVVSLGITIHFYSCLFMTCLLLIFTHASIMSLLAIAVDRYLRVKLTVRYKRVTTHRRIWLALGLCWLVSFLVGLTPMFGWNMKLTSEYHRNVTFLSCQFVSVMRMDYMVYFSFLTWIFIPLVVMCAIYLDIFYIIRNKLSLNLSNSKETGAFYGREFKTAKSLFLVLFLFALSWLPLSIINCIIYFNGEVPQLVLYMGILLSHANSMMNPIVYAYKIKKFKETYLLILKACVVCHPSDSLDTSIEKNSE
Nature of the assay: Displacement of [3H]PSB-11 from human adenosine receptor A3 expressed in CHO cell membranes incubated for 60 mins by radioligand competition assay. Also noted: species or system Cell membrane.

The target of assay [7] is T6, Adenosine receptor A3 (Rattus norvegicus, UniProt P28647).
T6 sequence (P28647 whole entry): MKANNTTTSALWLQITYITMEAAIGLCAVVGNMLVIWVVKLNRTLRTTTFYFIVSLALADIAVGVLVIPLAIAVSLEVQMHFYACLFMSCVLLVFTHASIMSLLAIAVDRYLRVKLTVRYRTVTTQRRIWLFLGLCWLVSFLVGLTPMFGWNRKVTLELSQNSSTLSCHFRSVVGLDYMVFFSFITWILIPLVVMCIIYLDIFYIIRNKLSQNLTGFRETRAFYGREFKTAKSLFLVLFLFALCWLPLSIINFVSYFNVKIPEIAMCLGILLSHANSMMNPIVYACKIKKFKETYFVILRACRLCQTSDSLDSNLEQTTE
Nature of the assay: Displacement of [3H]NECA from rat adenosine receptor A3 expressed in CHO cell membranes incubated for 60 mins by radioligand competition assay. Also noted: species or system Cell membrane.

Assay [8] deals with T7, Adenosine receptor A2b (Homo sapiens) (UniProt P29275).
T7 sequence (whole entry): T4 sequence (P29275 whole entry)
Nature of the assay: Displacement of [3H]PSB-603 from human adenosine receptor A2B expressed in CHO cell membranes at 0.1 uM incubated for 75 mins by radioligand competition assay relative to control. The conditions noted are these: Cell membrane. In outline: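 CHO membranes expressing human or rat A2B, [3H]PSB-603 0.3 nM. Nonspecific binding defined by 10 µM DPCPX. Preincubated 20 min with adenosine deaminase, then 75 min at rt in Tris-HCl pH 7.4 with 2.5% DMSO. Filters washed with ice-cold 50 mM Tris-HCl containing 0.1% BSA; scintillation counting.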

Assay [9] deals with T8, Adenosine receptor A1 (Rattus norvegicus) (UniProt P25099).
T8 sequence (whole entry): T2 sequence (P25099 whole entry)
Nature of the assay: Displacement of [3H]CCPA from adenosine receptor A1 in rat brain cortex membranes at 0.1 uM incubated for 90 mins by radioligand competition assay. The settings on record: Cell membrane. In outline: (§1)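 A1 competition binding with [3H]CCPA, 0.5 nM. Membranes: CHO cells expressing human A1, or rat brain cortex. Membranes preincubated 20 min with adenosine deaminase (2 U/mL per mg protein). Incubation 90 min at rt in 50 mM Tris-HCl pH 7.4 with 2.5% final DMSO. Nonspecific binding defined by 10 µM 2-chloroadenosine. GF/B filtration, scintillation counting.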

The target in assay [10] is Adenosine receptor A2a (Rattus norvegicus) (UniProt P30543). The assay is described as follows: Displacement of [3H]MSX2 from adenosine receptor A2A in rat brain striatum membranes at 0.1 uM incubated for 30 mins by radioligand competition assay relative to control. The settings on record: Cell membrane. An outline of the steps: (§2)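 A2A binding, [3H]MSX-2 1.0 nM. Membranes: rat brain striatum, or HEK293 cells expressing human A2A. Adenosine deaminase preincubation 20 min, then 30 min at rt in 50 mM Tris-HCl pH 7.4 with 2.5% DMSO. Nonspecific binding defined by 50 µM NECA. GF/B filtration, scintillation counting. Single-concentration percent inhibition, ≥3 experiments in duplicate or triplicate.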
Chain of Adenosine receptor A2a (Rattus norvegicus) (P30543 whole entry): as the sequence (P30543 whole entry) above

Assay [11] has as its target T9, Adenosine receptor A3 (Rattus norvegicus) (UniProt P28647).
T9 sequence (whole entry): T6 sequence (P28647 whole entry)
The assay is described as follows: Displacement of [3H]NECA from rat adenosine receptor A3 expressed in CHO cell membranes at 0.1 uM incubated for 60 mins by radioligand competition assay relative to control. The conditions noted are these: Cell membrane. An outline of the steps: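 CHO membranes expressing rat A3, [3H]NECA 10 nM. Nonspecific binding defined by 100 µM R-PIA. Preincubated 20 min with adenosine deaminase, then 60 min at rt in 50 mM Tris-HCl pH 7.4 with 2.5% DMSO. GF/B filtration, scintillation counting.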

Assay [12] concerns the target T2, Adenosine receptor A1. The assay is described as follows: Displacement of [3H]DPCPX from rat brain cortical membrane A1AR in absence of GTP by scintillation counting analysis. It counts as cell membranes, Cortex, Cell membrane.
Assay [13] concerns the target T2, Adenosine receptor A1. Nature of the assay: Displacement of [3H]DPCPX from rat brain cortical membrane A1AR in presence of 100 uM of GTP by scintillation counting analysis. It counts as cell membranes, Cortex, Cell membrane.
Assay [14] concerns the target T2, Adenosine receptor A1. The assay is described as follows: Displacement of [3H]CCPA from rat adenosine receptor A1 by radioligand competition assay. In outline: as §1
The target of assay [15] is T2, Adenosine receptor A1. Nature of the assay: Displacement of [3H]DPCPX from rat adenosine receptor A1 by radioligand competition assay. In outline:
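Rat brain cortical membranes, [3H]DPCPX 0.4 nM. Nonspecific binding defined by 10 μM DPCPX. Curves run with and without 100 μM GTP. Incubation 90 min at rt in 50 mM Tris-HCl pH 7.4, after 20 min adenosine deaminase preincubation. Filtration, then scintillation counting. GTP shift is the IC50 with GTP divided by the IC50 without GTP.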

The target of assay [16] is T3, Adenosine receptor A2a. The assay is described as follows: Displacement of [3H]MSX2 from human adenosine receptor A2A expressed in HEK293 cell membranes at 0.1 uM incubated for 30 mins by radioligand competition assay relative to control. The conditions noted are these: Cell membrane, in the assay text read “at 1 uM” for “at 0.1 uM”. An outline of the steps: as §2

For assay [17], the target named is T10, Adenosine receptor A3 (Homo sapiens) (UniProt P0DMS8).
T10 sequence (whole entry): T5 sequence (P0DMS8 whole entry)
Nature of the assay: Displacement of [3H]PSB-11 from human adenosine receptor A3 expressed in CHO cell membranes at 0.1 uM incubated for 60 mins by radioligand competition assay. The settings on record: Cell membrane, filed as antagonist, dose 0.1 µM. In outline: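 CHO membranes expressing human A3, [3H]PSB-11 0.5 nM. Nonspecific binding defined by 100 µM R-PIA. Adenosine deaminase preincubation 20 min, then 60 min at rt in 50 mM Tris-HCl pH 7.4 with 2.5% DMSO. Filtered on GF/B, scintillation counted.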

T3 sequence (P29274 whole entry): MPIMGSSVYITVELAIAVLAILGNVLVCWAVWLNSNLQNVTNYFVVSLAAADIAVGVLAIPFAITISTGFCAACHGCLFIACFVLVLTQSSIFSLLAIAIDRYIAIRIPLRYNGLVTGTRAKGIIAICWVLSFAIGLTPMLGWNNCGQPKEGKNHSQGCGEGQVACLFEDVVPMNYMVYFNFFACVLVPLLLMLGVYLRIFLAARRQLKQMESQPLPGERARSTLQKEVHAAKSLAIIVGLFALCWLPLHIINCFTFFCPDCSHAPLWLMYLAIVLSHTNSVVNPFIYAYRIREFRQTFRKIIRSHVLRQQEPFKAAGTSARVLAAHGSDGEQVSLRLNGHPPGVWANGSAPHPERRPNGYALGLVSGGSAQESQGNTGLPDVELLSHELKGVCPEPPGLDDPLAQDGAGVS

For `COc1ccc(C(=O)Nc2nc(-c3ccccc3)c(-c3nc4ccccc4c(=O)n3-c3ccc(C)cc3)s2)cc1`, the Ki in [1] is more than 1000 nM; in assay [2], more than 1000 nM; in assay [3], more than 1000 nM; in assay [4], more than 1000 nM; in assay [5], more than 100 nM; in assay [6], 27.8 nM. The Ki in [7] is more than 10000 nM. The inhibition in [8] amounted to 2%; in assay [9] (filed as antagonist), 25%; in assay [10], 15%; in assay [11], 15%.
Regarding `O=C(Nc1nc(-c2ccccc2)c(C(=O)c2ccc(F)cc2F)s1)c1ccccc1`, the Ki in assay [1] was 55.3 nM; in assay [2], 2.79 nM; in assay [3], 77.7 nM; in assay [4], more than 1000 nM; in [5], more than 100 nM; in assay [6], 67.8 nM. Moreover, the Ki in assay [14] was 2.79 nM; in assay [15], 2.93 nM. In addition, the IC50 in assay [12] came out at 3.15 nM; in [13] it was 3.14 nM.
Take `O=C(Nc1nc(-c2ccccc2)c(-c2nc3ccccc3c(=O)n2-c2ccc(Cl)cc2)s1)c1ccco1`: the Ki in assay [1] was more than 1000 nM; in [2] it was more than 1000 nM; in [3], more than 1000 nM; in [4] it was more than 1000 nM; in assay [5], more than 100 nM; in [6], 48.3 nM. The compound further gave a Ki in assay [7] of 607 nM. The inhibition in [16] was 8%; in assay [8], 1%; in assay [9] it was 24%; in assay [10], 14%.
As to `O=C(Nc1nc(-c2ccccc2)c(C(=O)c2ccc(F)cc2F)s1)c1ccco1`, the Ki in [1] is 178 nM; in assay [2] it was 6.69 nM; in [3] it was 132 nM; in [4], 73.3 nM; in [5], more than 100 nM; in assay [6], 124 nM. The inhibition in assay [8] came to 15%; in assay [17], 100%.
`O=C(Nc1nc(-c2ccccc2)c(C(=O)c2ccc(Cl)cc2)s1)c1ccccc1`: the Ki in assay [1] was 24.4 nM; in assay [2] it was 0.939 nM; in assay [3], 39.1 nM; in [4], 1670 nM; in [5] it was more than 100 nM; in [6] it was 428 nM. In addition, the Ki in assay [14] is 0.939 nM; in assay [15] it was 0.0867 nM. Moreover, the IC50 was 0.0929 nM in assay [12] and 0.0981 nM in assay [13].
